From ChEMBL document CHEMBL1127590 (J Med Chem, 1994)

Key:
[1] = In vitro inhibitory activity against human adrenal 3-beta hydroxy-delta 5-teroid isomerase
In short: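 Microsomes were prepared from human adrenal tissue by homogenization and differential centrifugation. Inhibitor in 50% DMSO was preincubated 10 min at 37 °C in 100 mM potassium phosphate pH 7.5 with 1 mM NAD+. The reaction was started with 100 nM [3H]DHEA and quenched in ethanol after 15 min. DHEA-to-androstenedione conversion was measured by radio-HPLC.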

[2] = target: T1, 3-oxo-5-alpha-steroid 4-dehydrogenase 2 (Homo sapiens, UniProt P31213); assay: In vitro inhibitory activity against human type 2 5-alpha reductase
T1 sequence (P31213 whole entry): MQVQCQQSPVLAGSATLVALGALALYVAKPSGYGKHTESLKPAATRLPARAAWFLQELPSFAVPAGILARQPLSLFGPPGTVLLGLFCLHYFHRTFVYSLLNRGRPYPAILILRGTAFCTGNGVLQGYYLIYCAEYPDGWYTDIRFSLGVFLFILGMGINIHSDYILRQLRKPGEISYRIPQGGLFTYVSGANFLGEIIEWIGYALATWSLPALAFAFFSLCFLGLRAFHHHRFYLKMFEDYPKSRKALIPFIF

[3] = target: T2, 3-oxo-5-alpha-steroid 4-dehydrogenase 1 (Homo sapiens, UniProt P18405); assay: In vitro inhibitory activity against human type 1 5-alpha reductase
T2 sequence (P18405 whole entry): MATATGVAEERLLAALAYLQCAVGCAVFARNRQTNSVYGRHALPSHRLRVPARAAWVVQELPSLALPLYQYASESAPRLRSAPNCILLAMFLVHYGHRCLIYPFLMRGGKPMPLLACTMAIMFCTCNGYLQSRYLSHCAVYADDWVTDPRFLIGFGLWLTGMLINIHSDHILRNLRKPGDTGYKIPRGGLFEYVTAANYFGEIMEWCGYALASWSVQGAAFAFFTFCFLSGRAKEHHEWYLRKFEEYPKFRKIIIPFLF
In short: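 Used microsomes from baculovirus-infected SF-9 cells expressing recombinant human type 1 5AR, at final enzyme 0.05–5 nM. Buffer at pH 7 and 37 °C contained an NADPH-regenerating system. Inhibitor was preincubated 10 min before adding 100 nM [3H]testosterone.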

SMILES | Ki [1] [nM] | IC50 [2] [nM] | Ki [3] [nM]
CCN(CC)C(=O)[C@H]1CC[C@H]2[C@@H]3CC[C@H]4N(C)C(=O)CC[C@]4(C)[C@H]3CC[C@]12C | 20 | 0.23 | 5
C[C@]12CCC(=O)C=C1NCC1C2CC[C@@]2(C)C1CC[C@@H]2C(=O)N1CCOCC1 (stereo not given in full) | 190 | – | –
COC(=O)[C@H]1CCC2C3CNC4=CC(=O)CC[C@]4(C)C3CC[C@@]21C (stereo not given in full) | 12 | – | –
C[C@]12CCC(=O)C(Br)=C1NCC1C2CC[C@@]2(C)C1CC[C@@H]2C(=O)NC12CC3CC(CC(C3)C1)C2 (stereo not given in full) | 13 | < 0.1 | 4.5
CCN(CC)C(=O)[C@H]1CCC2C3CN(C#N)C4=CC(=O)CC[C@]4(C)C3CC[C@@]21C (stereo not given in full) | 1500 | 42 | 8300
CN1CC2C(CC[C@@]3(C)C2CC[C@@H]3C(=O)NC(C)(C)C)[C@@]2(C)C=CC(=O)C=C12 (stereo not given in full) | 62 | 6.7 | 1400
CCN(CC)C(=O)[C@H]1CCC2C3CNC4=C(Br)C(=O)CC[C@]4(C)C3CC[C@@]21C (stereo not given in full) | 13 | 2.1 | 97
CC1=C2N(C)CC3C(CC[C@@]4(C)C3CC[C@@H]4C(=O)NC34CC5CC(CC(C5)C3)C4)[C@@]2(C)CCC1=O (stereo not given in full) | 18 | 0.4 | 6.2
CON(C)C(=O)[C@H]1CCC2C3CNC4=CC(=O)CC[C@]4(C)C3CC[C@@]21C (stereo not given in full) | 50 | – | –
CCCCCCCCC(=O)[C@H]1CCC2C3CNC4=CC(=O)CC[C@]4(C)C3CC[C@@]21C (stereo not given in full) | 7.5 | < 0.1 | 1
CN1CC2C(CC[C@@]3(C)C2CC[C@@H]3C(=O)NC23CC4CC(CC(C4)C2)C3)[C@@]2(C)C=CC(=O)C=C12 (stereo not given in full) | 62 | 0.3 | 280
C[C@]12CCC(=O)C=C1NCC1C2CC[C@@]2(C)C1CC[C@@H]2C(=O)NC(c1ccccc1)(c1ccccc1)c1ccccc1 (stereo not given in full) | 100 | < 0.1 | –
CCN(CC)C(=O)[C@H]1CCC2C3CN(CC)C4=CC(=O)CC[C@]4(C)C3CC[C@@]21C (stereo not given in full) | 49 | – | 1300
C[C@]12CC[C@H]3[C@@H](CNC4=CC(=O)CC[C@@]43C)[C@@H]1CC[C@@H]2C(=O)OC1[C@H]2C[C@@H]3C[C@@H](C[C@H]1C3)C2 (stereo not given in full) | 180 | < 0.1 | 6.9
CCN(CC)C(=O)[C@H]1CCC2C3CN(C)C4=CC(=O)C=C[C@]4(C)C3CC[C@@]21C (stereo not given in full) | 22 | 5.7 | 1300
CCCN1CC2C(CC[C@@]3(C)C2CC[C@@H]3C(=O)NC(c2ccccc2)c2ccccc2)[C@@]2(C)C=CC(=O)C=C12 (stereo not given in full) | 180 | 1.3 | 340
C[C@]12CCC(=O)C=C1NCC1C2CC[C@@]2(C)C1CC[C@@H]2C(=O)N1CCNCC1 (stereo not given in full) | 220 | – | –
CC(C)CC(=O)[C@H]1CCC2C3CNC4=C(Br)C(=O)CC[C@]4(C)C3CC[C@@]21C (stereo not given in full) | 2.3 | – | 3.2
CCCC(=O)[C@H]1CCC2C3CNC4=CC(=O)CC[C@]4(C)C3CC[C@@]21C (stereo not given in full) | 11 | – | 12
CCN(CC)C(=O)[C@H]1CCC2C3CN(CC(=O)O)C4=CC(=O)CC[C@]4(C)C3CC[C@@]21C (stereo not given in full) | 180 | 1500 | 10000
CCN(CC)C(=O)[C@H]1CCC2C3CNC4=C(CN(C)C)C(=O)CC[C@]4(C)C3CC[C@@]21C (stereo not given in full) | 1200 | 170 | 10000
CC(C)(C)NC(=O)[C@H]1CCC2C3CN=C4C=C(O)C5CC5[C@]4(C)C3CC[C@@]21C (stereo not given in full) | 300 | 4.4 | 49000
C[C@]12CCC(=O)C=C1NCC1C2CC[C@@]2(C)C1CC[C@@H]2C(=O)NN(c1ccccc1)c1ccccc1 (stereo not given in full) | 160 | – | –
CCN(CC)C(=O)[C@H]1CCC2C3CNC4=CC(=O)C=C[C@]4(C)C3CC[C@@]21C (stereo not given in full) | 80 | 3.5 | 5800

SMILES | Ki [1] [nM] | IC50 [2] [nM] | Ki [3] [nM]
CC(C)(C)NC(=O)[C@H]1CCC2C3CNC4=CC(=O)C=C[C@]4(C)C3CC[C@@]21C (stereo not given in full) | 2200 | 1.8 | 2400
CC(C)CC(=O)[C@H]1CCC2C3CNC4=CC(=O)CC[C@]4(C)C3CC[C@@]21C (stereo not given in full) | 10 | < 0.1 | –
CCCCCCN1CC2C(CC[C@@]3(C)C2CC[C@@H]3C(=O)N(CC)CC)[C@@]2(C)CCC(=O)C=C12 (stereo not given in full) | 11000 | – | 5900
C[C@]12CCC(=O)C=C1NCC1C2CC[C@@]2(C)C1CC[C@@H]2C(=O)CC1CCCCC1 (stereo not given in full) | 16 | < 0.1 | 4
CCN(CC)C(=O)[C@H]1CCC2C3CNC4=C(Cl)C(=O)CC[C@]4(C)C3CC[C@@]21C (stereo not given in full) | 27 | – | 51
CCN(CC)C(=O)[C@H]1CCC2C3CN(C(C)=O)C4=CC(=O)CC[C@]4(C)C3CC[C@@]21C (stereo not given in full) | 34000 | 3000 | 40000
C[C@]12CCC(=O)C=C1NCC1C2CC[C@@]2(C)C1CC[C@@H]2C(=O)N1CCSCC1 (stereo not given in full) | 31 | – | –
CC1=C2N(C)CC3C(CC[C@@]4(C)C3CC[C@@H]4C(=O)NC(C)(C)C)[C@@]2(C)CCC1=O (stereo not given in full) | 23 | – | 60
CCN(CC)C(=O)[C@H]1CCC2C3CNC4=CC(=O)C(C)C[C@]4(C)C3CC[C@@]21C (stereo not given in full) | 510 | 3.4 | 3500
CC(C)(C)NC(=O)[C@H]1CCC2C3CNC4=CC(=O)CC[C@]4(C)C3CC[C@@]21C (stereo not given in full) | 150 | – | –
C[C@]12CCC(=O)C=C1NCC1C2CC[C@@]2(C)C1CC[C@@H]2C(=O)c1cccc2ccccc12 (stereo not given in full) | 7.8 | < 0.1 | 15
CCN(CC)C(=O)[C@H]1CCC2C3CNC4=CC(=O)CC[C@]4(C)C3CC[C@@]21C (stereo not given in full) | 60 | – | –
CCN(CC)C(=O)[C@H]1CCC2C3CN(Cc4ccccc4)C4=CC(=O)CC[C@]4(C)C3CC[C@@]21C (stereo not given in full) | 16000 | – | 10000
CCN(CC)C(=O)[C@H]1CCC2C3CN=C4C=C(O)C5CC5[C@]4(C)C3CC[C@@]21C (stereo not given in full) | 95 | 1.8 | 14000
CCN(CC)C(=O)[C@H]1CCC2C3CNC4=C(I)C(=O)CC[C@]4(C)C3CC[C@@]21C (stereo not given in full) | 15 | – | 690
C[C@]12CCC(=O)C=C1NCC1C2CC[C@@]2(C)C1CC[C@@H]2C(=O)N1CCCCC1 (stereo not given in full) | 110 | – | 85
CCN(CC)C(=O)[C@H]1CCC2C3CN(C)C4=C(C)C(=O)CC[C@]4(C)C3CC[C@@]21C (stereo not given in full) | 11 | – | 82
C[C@]12CCC(=O)C=C1NCC1C2CC[C@@]2(C)C1CC[C@@H]2C(=O)NC(C1CCCCC1)C1CCCCC1 (stereo not given in full) | 4000 | – | –
CCCCN1CC2C(CC[C@@]3(C)C2CC[C@@H]3C(=O)N(CC)CC)[C@@]2(C)CCC(=O)C=C12 (stereo not given in full) | 3600 | – | 7800
CC(C)(C)N(O)C(=O)[C@H]1CCC2C3CNC4=CC(=O)CC[C@]4(C)C3CC[C@@]21C (stereo not given in full) | 62 | – | 38
CCN(CC)C(=O)[C@H]1CCC2C3CCNC4=CC(=O)CC[C@]4(C)C3CC[C@@]21C (stereo not given in full) | 1500 | 3.8 | 1000
CCCN1CC2C(CC[C@@]3(C)C2CC[C@@H]3C(=O)N(CC)CC)[C@@]2(C)CCC(=O)C=C12 (stereo not given in full) | 520 | – | 24000
CCC1=C2NCC3C(CC[C@@]4(C)C3CC[C@@H]4C(=O)N(CC)CC)[C@@]2(C)CCC1=O (stereo not given in full) | 47 | 180 | 4100
CCN(CC)C(=O)[C@H]1CCC2C3CN(C)C4=CC(=O)C5CC5[C@]4(C)C3CC[C@@]21C (stereo not given in full) | 10 | – | 10000
